Experimental data taken from ChEMBL document CHEMBL4382192, “Discovery of a potent dual ALK and EGFR T790M inhibitor” (Eur J Med Chem, 2017).

Columns and labels:
[1] = molecular target: Calcium/calmodulin-dependent protein kinase type 1 (Homo sapiens) (UniProt Q14012); assay: Binding affinity to wild-type human full length CAMK1 (M1 to L370 residues) expressed in bacterial expression system assessed as residual binding level at 1 uM by Kinomescan method relative to control
[2] = system: Epidermal growth factor receptor (Homo sapiens), P00533 [UNDEFINED MUTATION]; assay: Binding affinity to human partial length EGFR S752-I759del mutant expressed in bacterial expression system assessed as residual binding level at 1 uM by Kinomescan method relative to control
Sequence of Epidermal growth factor receptor (Homo sapiens), P00533 [UNDEFINED MUTATION] (P00533 whole entry, looked up, stated change not applied): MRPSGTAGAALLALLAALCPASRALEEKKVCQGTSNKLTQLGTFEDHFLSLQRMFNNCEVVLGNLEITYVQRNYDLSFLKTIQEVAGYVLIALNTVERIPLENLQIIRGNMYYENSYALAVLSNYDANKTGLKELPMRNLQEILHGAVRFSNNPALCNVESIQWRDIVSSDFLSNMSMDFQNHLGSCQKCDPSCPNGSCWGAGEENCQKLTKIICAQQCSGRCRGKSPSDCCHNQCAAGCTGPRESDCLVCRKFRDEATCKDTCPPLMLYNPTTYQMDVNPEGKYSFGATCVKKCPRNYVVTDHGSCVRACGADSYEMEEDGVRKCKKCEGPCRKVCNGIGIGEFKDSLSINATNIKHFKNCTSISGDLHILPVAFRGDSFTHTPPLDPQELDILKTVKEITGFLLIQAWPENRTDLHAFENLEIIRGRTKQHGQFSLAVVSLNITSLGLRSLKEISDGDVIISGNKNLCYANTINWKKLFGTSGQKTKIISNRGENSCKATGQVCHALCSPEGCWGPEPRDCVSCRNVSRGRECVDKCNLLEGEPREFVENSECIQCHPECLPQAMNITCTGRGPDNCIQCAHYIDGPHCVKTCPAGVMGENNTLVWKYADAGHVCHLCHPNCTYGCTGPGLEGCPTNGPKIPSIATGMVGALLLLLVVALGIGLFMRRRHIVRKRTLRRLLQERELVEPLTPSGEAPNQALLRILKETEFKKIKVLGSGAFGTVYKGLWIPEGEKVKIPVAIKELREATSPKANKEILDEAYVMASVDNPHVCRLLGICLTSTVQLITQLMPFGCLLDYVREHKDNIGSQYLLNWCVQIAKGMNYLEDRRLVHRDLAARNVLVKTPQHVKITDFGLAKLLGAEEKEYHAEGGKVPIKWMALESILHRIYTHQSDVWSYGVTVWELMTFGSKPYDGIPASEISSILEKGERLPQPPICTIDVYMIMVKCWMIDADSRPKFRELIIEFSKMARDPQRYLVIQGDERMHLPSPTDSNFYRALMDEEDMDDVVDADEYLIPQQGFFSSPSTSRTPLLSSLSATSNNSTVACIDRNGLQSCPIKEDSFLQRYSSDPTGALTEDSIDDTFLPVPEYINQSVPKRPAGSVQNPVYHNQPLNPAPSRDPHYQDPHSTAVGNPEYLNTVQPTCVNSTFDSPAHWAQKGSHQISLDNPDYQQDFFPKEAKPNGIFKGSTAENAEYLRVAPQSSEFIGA
Procedure, shortened: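 Kinome-wide selectivity panel run by the KINOMEscan method, with the test compound at a single concentration of 1 μM. Wild-type and mutant kinases were profiled in the same screen.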

[3] = molecular target: Myosin light chain kinase family member 4 (Homo sapiens) (UniProt Q86YV6); assay: Binding affinity to wild-type human partial length MYLK4 (V79 to S380 residues) expressed in bacterial expression system assessed as residual binding level at 1 uM by Kinomescan method relative to control
[4] = system: eIF-2-alpha kinase GCN2 (Homo sapiens), Q9P2K8 [S808G]; assay: Binding affinity to wild-type human partial length GCN2 kinase domain 2 (R585 to T1018 residues) S808G mutant expressed in bacterial expression system assessed as residual binding level at 1 uM by Kinomescan method relative to control
[5] = molecular target: Fibroblast growth factor receptor 4 (Homo sapiens) (UniProt P22455); assay: Binding affinity to wild-type human partial length FGFR4 (G402 to E713 residues) expressed in bacterial expression system assessed as residual binding level at 1 uM by Kinomescan method relative to control
[6] = molecular target: Tyrosine-protein kinase ABL1 (Homo sapiens) (UniProt P00519); assay: Binding affinity to wild-type human non-phosphorylated ABL1 (S229 to K512 residues) expressed in mammalian expression system assessed as residual binding level at 1 uM by Kinomescan method relative to control
[7] = molecular target: Cytoplasmic tyrosine-protein kinase BMX (Homo sapiens) (UniProt P51813); assay: Binding affinity to wild-type human full length BMX (M1 to H675 residues) expressed in bacterial expression system assessed as residual binding level at 1 uM by Kinomescan method relative to control
[8] = molecular target: Cyclin-dependent kinase 17 (Homo sapiens) (UniProt Q00537); assay: Binding affinity to wild-type human full length PCTK2 (M1 to F523 residues) expressed in bacterial expression system assessed as residual binding level at 1 uM by Kinomescan method relative to control
Procedure, shortened: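 Single-point kinome-wide KINOMEscan binding panel, test compound at 1 μM, run by the provider's standard protocol.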

[9] = Metabolic stability in rat liver microsomes assessed as parent compound remaining at 1 uM after 30 mins in presence of NADPH by LC/MS/MS analysis; assay type: ADME, Microsome; conditions: read-out: Stability
Procedure, shortened: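 Compound at 1 μM final with 0.5 mg/mL microsomal protein in 100 mM phosphate buffer pH 7.4 at 37 °C, started by adding an NADPH-regenerating system. Reactions were quenched with cold acetonitrile at 0 and 30 min and spun down. Supernatant was analysed by LC-MS/MS. The 0-min sample, quenched before NADPH addition, was set as 100%, and percent parent remaining came from peak areas.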

[10] = molecular target: Serine/threonine-protein kinase 25 (Homo sapiens) (UniProt O00506); assay: Binding affinity to wild-type human partial length YSK1 (V14 to H295 residues) expressed in bacterial expression system assessed as residual binding level at 1 uM by Kinomescan method relative to control
[11] = Half life in mouse at 2 mg/kg, iv; assay type: ADME, organism-based; conditions: in vivo
[12] = molecular target: Epidermal growth factor receptor (Homo sapiens) (UniProt P00533); assay: Binding affinity to wild-type human partial length EGFR (R669 to V1011 residues) expressed in bacterial expression system assessed as residual binding level at 1 uM by Kinomescan method relative to control
Sequence of Epidermal growth factor receptor (Homo sapiens) (P00533 whole entry, the tested form may be a part): as the sequence (P00533 whole entry, looked up, stated change not applied) above

[13] = Drug uptake in mouse lung at 2 mg/kg, iv after 2 hrs; assay type: ADME, organism-based; conditions: read-out: Drug uptake
[14] = molecular target: Aurora kinase B (Homo sapiens) (UniProt Q96GD4); assay: Binding affinity to wild-type human partial length AURKB (D25 to A303 residues) expressed in mammalian expression system assessed as residual binding level at 1 uM by Kinomescan method relative to control
Sequence of Aurora kinase B (Homo sapiens) (Q96GD4 whole entry, the tested form may be a part): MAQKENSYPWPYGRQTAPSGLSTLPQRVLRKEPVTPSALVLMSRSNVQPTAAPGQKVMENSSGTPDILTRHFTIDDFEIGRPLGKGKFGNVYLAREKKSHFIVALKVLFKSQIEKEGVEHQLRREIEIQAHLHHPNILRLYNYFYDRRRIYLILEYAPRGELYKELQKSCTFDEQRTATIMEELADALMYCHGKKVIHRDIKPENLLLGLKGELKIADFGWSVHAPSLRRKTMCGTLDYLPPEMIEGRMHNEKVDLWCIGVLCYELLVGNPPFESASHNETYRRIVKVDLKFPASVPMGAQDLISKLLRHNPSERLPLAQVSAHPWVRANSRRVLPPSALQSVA

[15] = molecular target: Serine/threonine-protein kinase Nek10 (Homo sapiens) (UniProt Q6ZWH5); assay: Binding affinity to wild-type human partial length NEK10 (L488 to R809 residues) expressed in mammalian expression system assessed as residual binding level at 1 uM by Kinomescan method relative to control
Sequence of Serine/threonine-protein kinase Nek10 (Homo sapiens) (Q6ZWH5 whole entry, the tested form may be a part): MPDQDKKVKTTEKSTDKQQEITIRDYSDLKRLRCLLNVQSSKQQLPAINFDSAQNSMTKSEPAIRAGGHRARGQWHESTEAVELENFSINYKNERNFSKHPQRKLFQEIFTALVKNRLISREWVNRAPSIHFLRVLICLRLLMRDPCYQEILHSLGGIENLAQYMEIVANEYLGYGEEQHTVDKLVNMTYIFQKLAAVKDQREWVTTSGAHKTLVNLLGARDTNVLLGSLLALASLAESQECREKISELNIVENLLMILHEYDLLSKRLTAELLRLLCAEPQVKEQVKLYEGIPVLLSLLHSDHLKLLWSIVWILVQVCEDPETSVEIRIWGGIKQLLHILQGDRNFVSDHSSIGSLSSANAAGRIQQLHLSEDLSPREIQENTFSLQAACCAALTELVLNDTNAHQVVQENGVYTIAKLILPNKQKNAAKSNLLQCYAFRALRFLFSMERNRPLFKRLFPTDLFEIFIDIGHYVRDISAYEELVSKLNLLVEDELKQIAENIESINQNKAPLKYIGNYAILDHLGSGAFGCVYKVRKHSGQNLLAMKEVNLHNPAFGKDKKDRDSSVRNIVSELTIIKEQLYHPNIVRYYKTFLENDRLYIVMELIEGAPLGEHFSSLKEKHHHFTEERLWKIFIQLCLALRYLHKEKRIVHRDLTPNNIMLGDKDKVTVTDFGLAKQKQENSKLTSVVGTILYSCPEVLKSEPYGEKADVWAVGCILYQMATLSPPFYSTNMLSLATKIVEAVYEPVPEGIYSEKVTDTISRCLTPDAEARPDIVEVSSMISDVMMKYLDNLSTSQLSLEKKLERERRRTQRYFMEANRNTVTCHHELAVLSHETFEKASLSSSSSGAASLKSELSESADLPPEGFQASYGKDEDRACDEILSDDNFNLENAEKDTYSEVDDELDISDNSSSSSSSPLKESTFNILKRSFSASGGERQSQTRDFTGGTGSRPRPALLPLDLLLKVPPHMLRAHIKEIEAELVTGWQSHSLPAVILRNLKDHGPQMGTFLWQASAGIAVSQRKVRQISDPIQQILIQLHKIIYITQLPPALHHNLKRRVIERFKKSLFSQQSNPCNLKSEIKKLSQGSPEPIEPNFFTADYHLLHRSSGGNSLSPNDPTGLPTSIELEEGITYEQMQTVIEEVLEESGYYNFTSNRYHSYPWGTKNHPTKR

[16] = molecular target: Tyrosine-protein kinase Yes (Homo sapiens) (UniProt P07947); assay: Binding affinity to wild-type human partial length YES (T257 to L543 residues) expressed in bacterial expression system assessed as residual binding level at 1 uM by Kinomescan method relative to control
[17] = molecular target: Casein kinase I isoform alpha-like (Homo sapiens) (UniProt Q8N752); assay: Binding affinity to wild-type human full length CSNK1A1L (M1 to N337 residues) expressed in bacterial expression system assessed as residual binding level at 1 uM by Kinomescan method relative to control
[18] = molecular target: Hormonally up-regulated neu tumor-associated kinase (Homo sapiens) (UniProt P57058); assay: Binding affinity to wild-type human partial length HUNK (A31 to K354 residues) expressed in bacterial expression system assessed as residual binding level at 1 uM by Kinomescan method relative to control
Sequence of Hormonally up-regulated neu tumor-associated kinase (Homo sapiens) (P57058 whole entry, the tested form may be a part): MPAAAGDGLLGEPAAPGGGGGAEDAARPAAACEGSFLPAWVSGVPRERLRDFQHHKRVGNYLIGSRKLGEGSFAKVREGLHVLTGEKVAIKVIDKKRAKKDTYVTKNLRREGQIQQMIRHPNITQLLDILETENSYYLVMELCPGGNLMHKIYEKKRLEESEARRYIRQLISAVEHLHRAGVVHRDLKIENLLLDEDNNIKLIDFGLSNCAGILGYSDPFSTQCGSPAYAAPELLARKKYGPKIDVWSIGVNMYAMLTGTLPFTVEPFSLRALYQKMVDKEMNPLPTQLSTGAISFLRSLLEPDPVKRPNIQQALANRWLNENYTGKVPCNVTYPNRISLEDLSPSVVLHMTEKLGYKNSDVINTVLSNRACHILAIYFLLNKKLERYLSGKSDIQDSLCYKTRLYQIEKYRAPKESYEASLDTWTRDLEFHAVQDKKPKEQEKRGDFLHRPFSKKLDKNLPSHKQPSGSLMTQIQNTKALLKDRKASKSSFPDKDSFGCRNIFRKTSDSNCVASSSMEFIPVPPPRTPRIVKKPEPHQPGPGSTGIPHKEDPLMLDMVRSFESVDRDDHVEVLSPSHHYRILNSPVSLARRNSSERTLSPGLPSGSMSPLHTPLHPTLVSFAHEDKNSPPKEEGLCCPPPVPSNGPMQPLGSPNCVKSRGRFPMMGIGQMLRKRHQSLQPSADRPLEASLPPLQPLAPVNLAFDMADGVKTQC

[19] = molecular target: Death-associated protein kinase 1 (Homo sapiens) (UniProt P53355); assay: Binding affinity to wild-type human partial length DAPK1 (M1 to F296 residues) expressed in bacterial expression system assessed as residual binding level at 1 uM by Kinomescan method relative to control
[20] = molecular target: Casein kinase I isoform epsilon (Homo sapiens) (UniProt P49674); assay: Binding affinity to wild-type human full length CSNK1E (M1 to K416 residues) expressed in bacterial expression system assessed as residual binding level at 1 uM by Kinomescan method relative to control
Sequence of Casein kinase I isoform epsilon (Homo sapiens) (P49674 whole entry, looked up, the tested form may be a part, canonical isoform): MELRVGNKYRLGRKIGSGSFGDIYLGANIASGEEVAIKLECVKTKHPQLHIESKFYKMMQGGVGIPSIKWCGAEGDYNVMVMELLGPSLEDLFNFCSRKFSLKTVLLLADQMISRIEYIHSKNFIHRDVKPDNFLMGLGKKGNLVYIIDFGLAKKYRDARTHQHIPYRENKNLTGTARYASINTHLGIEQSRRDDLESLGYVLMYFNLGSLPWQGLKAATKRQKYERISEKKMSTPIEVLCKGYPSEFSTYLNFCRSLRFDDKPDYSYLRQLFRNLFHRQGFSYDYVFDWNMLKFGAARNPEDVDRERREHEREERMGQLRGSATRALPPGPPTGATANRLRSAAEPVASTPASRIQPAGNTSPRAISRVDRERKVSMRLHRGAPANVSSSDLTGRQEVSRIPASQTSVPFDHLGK

[21] = molecular target: Calcium/calmodulin-dependent protein kinase kinase 1 (Homo sapiens) (UniProt Q8N5S9); assay: Binding affinity to wild-type human partial length CAMKK1 (R65 to E414 residues) expressed in bacterial expression system assessed as residual binding level at 1 uM by Kinomescan method relative to control
[22] = molecular target: Mitogen-activated protein kinase kinase kinase 15 (Homo sapiens) (UniProt Q6ZN16); assay: Binding affinity to wild-type human partial length MAP3K15 (T625 to L932 residues) expressed in mammalian expression system assessed as residual binding level at 1 uM by Kinomescan method relative to control
[23] = molecular target: STE20/SPS1-related proline-alanine-rich protein kinase (Homo sapiens) (UniProt Q9UEW8); assay: Binding affinity to wild-type human partial length STK39 (P43 to I357 residues) expressed in mammalian expression system assessed as residual binding level at 1 uM by Kinomescan method relative to control
[24] = molecular target: Mitogen-activated protein kinase 6 (Homo sapiens) (UniProt Q16659); assay: Binding affinity to wild-type human partial length ERK3 (M1 to P413 residues) expressed in bacterial expression system assessed as residual binding level at 1 uM by Kinomescan method relative to control

C=CC(=O)Nc1cc(Nc2ncc(Cl)c(Nc3ccccc3S(=O)(=O)C(C)C)n2)c(OC)cc1N(C)CCN(C)C
Activity [1]: 40%
Activity [2]: 2.4%
Activity [3]: 98%
Activity [4]: 91%
Activity [5]: 9.6%
Activity [6]: 8.4%
Activity [7]: 4.5%
Activity [8]: 74%
remaining at 0.5 h, 1 µM [9]: 11%
Activity [10]: 81%
half-life [11]: 75 min
Activity [12]: 0%
concentration at 2 h [13]: 2360 nM
Activity [14]: 39%
Activity [15]: 28%
Activity [16]: 17%
Activity [17]: 86%
Activity [18]: 39%
Activity [19]: 59%
Activity [20]: 100%
Activity [21]: 2.8%
Activity [22]: 45%
Activity [23]: 20%
Activity [24]: 94%
